The source of these data is ChEMBL document CHEMBL1687813 (Antimicrob Agents Chemother, 2010).

For assay [1], the system named is Mycolicibacterium smegmatis. Nature of the assay: Antimicrobial activity against Mycobacterium smegmatis mc27092 harboring Mycobacterium tuberculosis H37Ra attBL5:::Ptc::pzaAMsmeg after 48 hrs by broth microdilution method at pH 6. The format is functional. As to conditions: mc27092, 48 h.
Assay [2] deals with Mycolicibacterium smegmatis. Nature of the assay: Antimicrobial activity against Mycobacterium smegmatis mc27093 harboring Mycobacterium tuberculosis H37Ra attBL5:::Ptc::pzaA from Mycobacterium tuberculosis after 11 days by broth microdilution method at pH 6.8. The format is functional. As to conditions: mc27093, 264 h. A digest of the protocol: (§1)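 Tubercle bacilli were diluted to 10^6 CFU/ml in supplemented 7H9 containing graded PZA or 5-Cl PZA, at pH 6.0 or neutral pH 6.8. Cultures were incubated 11 days at 37°C. The MIC is the lowest concentration blocking visible growth. Integrated amidase constructs were induced with 50 ng/ml anhydrotetracycline.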

Assay [3] relates to Mycolicibacterium smegmatis. Nature of the assay: Antimicrobial activity against Mycobacterium smegmatis mc27092 harboring Mycobacterium tuberculosis H37Ra attBL5:::Ptc::pzaAMsmeg after 11 days by broth microdilution method at pH 6.8. The format is functional. As to conditions: mc27092, 264 h. The procedure, abridged: as §1
The subject of assay [4] is Mycolicibacterium smegmatis. Nature of the assay: Antimicrobial activity against Mycobacterium smegmatis mc27093 harboring Mycobacterium tuberculosis H37Ra attBL5:::Ptc::pzaA from Mycobacterium tuberculosis after 11 days by broth microdilution method at pH 6. To be noted: mc27093, 264 h. The format is functional. The procedure, abridged:
as §1

Assay [5] concerns Mycobacterium tuberculosis variant bovis BCG. Nature of the assay: Antimicrobial activity against Mycobacterium bovis BCG Pasteur after 11 days by broth microdilution method at pH 6.8. It is filed as functional. As to conditions: 264 h. The procedure, abridged: as §1
Assay [6] deals with T1, PYRAZINAMIDASE/NICOTINAMIDAS PNCA (PZase) (Mycobacterium bovis) (UniProt Q93SP7).
T1 sequence (whole entry): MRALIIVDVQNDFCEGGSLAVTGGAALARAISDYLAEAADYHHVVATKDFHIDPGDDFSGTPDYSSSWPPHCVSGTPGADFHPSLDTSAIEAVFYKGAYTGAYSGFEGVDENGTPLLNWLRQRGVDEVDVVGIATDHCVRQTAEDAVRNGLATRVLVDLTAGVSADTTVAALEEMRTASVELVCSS
Nature of the assay: Activity of pyrazinamidase in Mycobacterium bovis BCG Pasteur assessed as compound turnover per ml of microbial cells after 30 mins by calorimetric analysis. To be noted: Mycobacterium tuberculosis variant bovis BCG. The procedure, abridged: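 Whole-cell colorimetric amidase assay: log-phase cells were pelleted and resuspended in sterile water with 0.05% tyloxapol. Substrate (PZA or 5-Cl PZA) was added to 2 mM at 37°C with shaking and sampled at intervals. Clarified aliquots received ferrous ammonium sulfate (20 mM final), stood 30 min at 4°C, were re-spun, and were read at OD468. Extinction coefficients were 0.68 (PA) and 0.47 (5-Cl PA) per mM. Activity is nmol/min per ml of cells (OD600).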

Assay [7] relates to Mycobacterium tuberculosis variant bovis BCG. Nature of the assay: Antimicrobial activity against Mycobacterium bovis BCG Pasteur after 11 days by broth microdilution method at pH 6. The format is functional. To be noted: 264 h. The procedure, abridged: as §1

In brackets after ≈: the same amount, converted by molar mass. Where only a bound is given, the exact number is not on record here.

For `NC(=O)c1cnccn1` [PYRAZINAMIDE], the MIC in assay [1] is 62.5 µg/mL (≈ 508 µM); in assay [2], 12.5 µg/mL (≈ 102 µM); in assay [3], more than 1000 µg/mL; in assay [4], 12.5 µg/mL (≈ 102 µM); in assay [5], 25 µg/mL (≈ 203 µM); in assay [7], 50 µg/mL (≈ 406 µM). The Activity in assay [6] stood at 0.015 nmol/min.

Regarding `NC(=O)c1cnc(Cl)cn1`, the MIC in assay [1] came out at 25 µg/mL (≈ 159 µM); in assay [2], 12.5 µg/mL (≈ 79.3 µM); in assay [3], 12.5 µg/mL (≈ 79.3 µM); in assay [4], 200 µg/mL (≈ 1270 µM); in assay [5] it was 100 µg/mL (≈ 635 µM); in assay [7], 25 µg/mL (≈ 159 µM). In addition, in assay [6], the Activity was 0.11 nmol/min.
